Laboratory results taken from ChEMBL document CHEMBL1800074, “Novel quinoxaline derivatives for in vivo imaging of β-amyloid plaques in the brain” (Bioorg Med Chem Lett, 2011).
Blank lines part the entries; values can stand above or below the compound they belong to. The source made the active and inactive calls. No cut-off for these calls is given here.

Columns and labels:
[1] = Displacement of [125I]IMPY from amyloid beta (1-42) after 2 hrs by gamma counting
Procedure, shortened: (§1)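 Competition binding against [125I]IMPY on aggregated Aβ1-42, with inhibition curves built from the test ligand displacing the radioligand.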

Blood [2] = test: Biodistribution in ddY mouse blood at 37 KBq/100 ul, iv after 2 mins by gamma counting; type: ADME, organism-based; conditions: in vivo
Procedure, shortened: (§2)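 Normal ddY mice got an iv injection of the 125I-labelled ligand (no carrier added, radiochemical purity >98%). Organs were collected at 2, 30, 60 and 120 min. Activity is given as % injected dose per gram; stomach is given as % injected dose per organ. Values are the average of five mice ± standard deviation.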

Blood [3] = test: Biodistribution in ddY mouse blood at 37 KBq/100 ul, iv after 30 mins by gamma counting; type: ADME, organism-based; conditions: in vivo, 0.5 h; procedure, shortened: as §2
Blood [4] = test: Biodistribution in ddY mouse blood at 37 KBq/100 ul, iv after 60 mins by gamma counting; type: ADME, organism-based; conditions: in vivo, 1 h; procedure, shortened: as §2
Blood [5] = test: Biodistribution in ddY mouse blood at 37 KBq/100 ul, iv after 120 mins by gamma counting; type: ADME, organism-based; conditions: in vivo, 2 h; procedure, shortened: as §2
Brain [6] = test: Biodistribution in ddY mouse brain at 37 KBq/100 ul, iv after 2 mins by gamma counting; type: ADME, organism-based; conditions: in vivo; procedure, shortened: as §2
Brain [7] = test: Biodistribution in ddY mouse brain at 37 KBq/100 ul, iv after 30 mins by gamma counting; type: ADME, organism-based; conditions: in vivo, 0.5 h; procedure, shortened: as §2
Brain [8] = test: Biodistribution in ddY mouse brain at 37 KBq/100 ul, iv after 60 mins by gamma counting; type: ADME, organism-based; conditions: in vivo, 1 h; procedure, shortened: as §2
Brain [9] = test: Biodistribution in ddY mouse brain at 37 KBq/100 ul, iv after 120 mins by gamma counting; type: ADME, organism-based; conditions: in vivo, 2 h; procedure, shortened: as §2
Heart [10] = test: Biodistribution in ddY mouse heart at 37 KBq/100 ul, iv after 2 mins by gamma counting; type: ADME, organism-based; conditions: in vivo; procedure, shortened: as §2
Heart [11] = test: Biodistribution in ddY mouse heart at 37 KBq/100 ul, iv after 30 mins by gamma counting; type: ADME, organism-based; conditions: in vivo, 0.5 h; procedure, shortened: as §2
Heart [12] = test: Biodistribution in ddY mouse heart at 37 KBq/100 ul, iv after 60 mins by gamma counting; type: ADME, organism-based; conditions: in vivo, 1 h; procedure, shortened: as §2
Heart [13] = test: Biodistribution in ddY mouse heart at 37 KBq/100 ul, iv after 120 mins by gamma counting; type: ADME, organism-based; conditions: in vivo, 2 h; procedure, shortened: as §2
Liver [14] = test: Biodistribution in ddY mouse liver at 37 KBq/100 ul, iv after 2 mins by gamma counting; type: ADME, organism-based; conditions: in vivo; procedure, shortened: as §2
Liver [15] = test: Biodistribution in ddY mouse liver at 37 KBq/100 ul, iv after 30 mins by gamma counting; type: ADME, organism-based; conditions: in vivo, 0.5 h; procedure, shortened: as §2
Liver [16] = test: Biodistribution in ddY mouse liver at 37 KBq/100 ul, iv after 60 mins by gamma counting; type: ADME, organism-based; conditions: in vivo, 1 h; procedure, shortened: as §2
Liver [17] = test: Biodistribution in ddY mouse liver at 37 KBq/100 ul, iv after 120 mins by gamma counting; type: ADME, organism-based; conditions: in vivo, 2 h; procedure, shortened: as §2
Spleen [18] = test: Biodistribution in ddY mouse spleen at 37 KBq/100 ul, iv after 2 mins by gamma counting; type: ADME, organism-based; conditions: in vivo; procedure, shortened: as §2
Spleen [19] = test: Biodistribution in ddY mouse spleen at 37 KBq/100 ul, iv after 30 mins by gamma counting; type: ADME, organism-based; conditions: in vivo, 0.5 h; procedure, shortened: as §2
Spleen [20] = test: Biodistribution in ddY mouse spleen at 37 KBq/100 ul, iv after 60 mins by gamma counting; type: ADME, organism-based; conditions: in vivo, 1 h; procedure, shortened: as §2
Spleen [21] = test: Biodistribution in ddY mouse spleen at 37 KBq/100 ul, iv after 120 mins by gamma counting; type: ADME, organism-based; conditions: in vivo, 2 h; procedure, shortened: as §2
Lung [22] = test: Biodistribution in ddY mouse lung at 37 KBq/100 ul, iv after 2 mins by gamma counting; type: ADME, organism-based; conditions: in vivo; procedure, shortened: as §2
Lung [23] = test: Biodistribution in ddY mouse lung at 37 KBq/100 ul, iv after 30 mins by gamma counting; type: ADME, organism-based; conditions: in vivo, 0.5 h; procedure, shortened: as §2
Lung [24] = test: Biodistribution in ddY mouse lung at 37 KBq/100 ul, iv after 60 mins by gamma counting; type: ADME, organism-based; conditions: in vivo, 1 h; procedure, shortened: as §2
Lung [25] = test: Biodistribution in ddY mouse lung at 37 KBq/100 ul, iv after 120 mins by gamma counting; type: ADME, organism-based; conditions: in vivo, 2 h; procedure, shortened: as §2
Kidney [26] = test: Biodistribution in ddY mouse kidney at 37 KBq/100 ul, iv after 2 mins by gamma counting; type: ADME, organism-based; conditions: in vivo; procedure, shortened: as §2
Kidney [27] = test: Biodistribution in ddY mouse kidney at 37 KBq/100 ul, iv after 30 mins by gamma counting; type: ADME, organism-based; conditions: in vivo, 0.5 h; procedure, shortened: as §2
Kidney [28] = test: Biodistribution in ddY mouse kidney at 37 KBq/100 ul, iv after 60 mins by gamma counting; type: ADME, organism-based; conditions: in vivo, 1 h; procedure, shortened: as §2
Kidney [29] = test: Biodistribution in ddY mouse kidney at 37 KBq/100 ul, iv after 120 mins by gamma counting; type: ADME, organism-based; conditions: in vivo, 2 h; procedure, shortened: as §2
Stomach [30] = test: Biodistribution in ddY mouse stomach assessed per organ at 37 KBq/100 ul, iv after 2 mins by gamma counting; type: ADME, organism-based; conditions: in vivo; procedure, shortened: as §2
Stomach [31] = test: Biodistribution in ddY mouse stomach assessed per organ at 37 KBq/100 ul, iv after 30 mins by gamma counting; type: ADME, organism-based; conditions: in vivo, 0.5 h; procedure, shortened: as §2
Stomach [32] = test: Biodistribution in ddY mouse stomach assessed per organ at 37 KBq/100 ul, iv after 60 mins by gamma counting; type: ADME, organism-based; conditions: in vivo, 1 h; procedure, shortened: as §2
Stomach [33] = test: Biodistribution in ddY mouse stomach assessed per organ at 37 KBq/100 ul, iv after 120 mins by gamma counting; type: ADME, organism-based; conditions: in vivo, 2 h; procedure, shortened: as §2
Intestine [34] = test: Biodistribution in ddY mouse intestine at 37 KBq/100 ul, iv after 2 mins by gamma counting; type: ADME, organism-based; conditions: in vivo; procedure, shortened: as §2
Intestine [35] = test: Biodistribution in ddY mouse intestine at 37 KBq/100 ul, iv after 30 mins by gamma counting; type: ADME, organism-based; conditions: in vivo, 0.5 h; procedure, shortened: as §2
Intestine [36] = test: Biodistribution in ddY mouse intestine at 37 KBq/100 ul, iv after 60 mins by gamma counting; type: ADME, organism-based; conditions: in vivo, 1 h; procedure, shortened: as §2
Intestine [37] = test: Biodistribution in ddY mouse intestine at 37 KBq/100 ul, iv after 120 mins by gamma counting; type: ADME, organism-based; conditions: in vivo, 2 h; procedure, shortened: as §2
Brain [38] = test: Ratio of drug uptake after 2 mins to drug uptake in 120 mins in ddY mouse brain at 37 KBq/100 ul, iv; type: ADME, organism-based; conditions: in vivo
Procedure, shortened: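 Brain uptake (% injected dose per gram) in normal ddY mice after iv injection of the 125I-labelled ligand. The value is the brain 2 min / brain 120 min ratio, from five mice per time point.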

[39] = Lipophilicity, log D of the compound; type: physicochemical; conditions: octanol/water
[40] = molecular target: Amyloid-beta precursor protein (Homo sapiens) (UniProt P05067); test: Binding affinity to amyloid beta (1-42) plaque in brain of patient with Alzheimer's disease at 185 KBq/100ul after 1 hr by immunofluorescence staining method; type: tissue-based; conditions: tested as the 125I-labelled form
Sequence of Amyloid-beta precursor protein (Homo sapiens) (P05067 whole entry): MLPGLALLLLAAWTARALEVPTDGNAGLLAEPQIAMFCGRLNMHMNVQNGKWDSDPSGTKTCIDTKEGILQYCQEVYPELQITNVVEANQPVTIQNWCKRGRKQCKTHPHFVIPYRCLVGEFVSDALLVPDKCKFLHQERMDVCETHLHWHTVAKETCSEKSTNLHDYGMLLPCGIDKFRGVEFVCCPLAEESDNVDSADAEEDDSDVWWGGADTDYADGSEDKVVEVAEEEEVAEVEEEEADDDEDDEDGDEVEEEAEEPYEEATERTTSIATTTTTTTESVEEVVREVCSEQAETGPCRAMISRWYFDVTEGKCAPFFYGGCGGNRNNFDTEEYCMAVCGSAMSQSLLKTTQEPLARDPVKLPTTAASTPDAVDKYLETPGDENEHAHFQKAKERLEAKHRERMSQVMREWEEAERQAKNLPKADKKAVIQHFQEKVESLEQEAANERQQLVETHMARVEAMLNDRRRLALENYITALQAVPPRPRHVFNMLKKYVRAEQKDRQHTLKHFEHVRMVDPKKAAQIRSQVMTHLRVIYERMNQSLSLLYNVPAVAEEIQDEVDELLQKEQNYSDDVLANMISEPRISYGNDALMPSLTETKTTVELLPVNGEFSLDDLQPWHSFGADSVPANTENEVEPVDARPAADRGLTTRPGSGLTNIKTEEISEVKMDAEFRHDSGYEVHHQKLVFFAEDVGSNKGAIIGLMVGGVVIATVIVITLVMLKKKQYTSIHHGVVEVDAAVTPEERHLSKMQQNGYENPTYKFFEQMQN
Procedure, shortened: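 In vitro autoradiography with the 125I-labelled ligand on brain sections from an Alzheimer's disease patient. Plaque presence and distribution were confirmed by immunohistochemical staining with a monoclonal Aβ antibody.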

Mus musculus = species: Mus musculus; test: Binding affinity to amyloid beta plaque in APP/PS1 transgenic C57BL/6 mouse brain cortex at 185 KBq/100 ul after 1 hr by thioflavin S-fluorescence staining method; type: tissue-based; conditions: C57BL6, tested as the 125I-labelled form
[41] = Binding affinity to amyloid beta (1-42) after 2 hrs by gamma counting; procedure, shortened: as §1

Ki [1]: 10.7 nM
SMILES: Nc1ccc(-c2cnc3cc(I)ccc3n2)cc1

Drug uptake (Blood [2]): 4.71 % ID/g
Drug uptake (Blood [3]): 2.88 % ID/g
Drug uptake (Blood [4]): 2.98 % ID/g
Drug uptake (Blood [5]): 1.88 % ID/g
Drug uptake (Brain [6]): 6.03 % ID/g
Drug uptake (Brain [7]): 5.21 % ID/g
Drug uptake (Brain [8]): 2.91 % ID/g
Drug uptake (Brain [9]): 1.12 % ID/g
Drug uptake (Heart [10]): 14.91 % ID/g
Drug uptake (Heart [11]): 2.53 % ID/g
Drug uptake (Heart [12]): 2.17 % ID/g
Drug uptake (Heart [13]): 1.22 % ID/g
Drug uptake (Liver [14]): 30.49 % ID/g
Drug uptake (Liver [15]): 15.73 % ID/g
Drug uptake (Liver [16]): 12.5 % ID/g
Drug uptake (Liver [17]): 7.53 % ID/g
Drug uptake (Spleen [18]): 5.69 % ID/g
Drug uptake (Spleen [19]): 2.82 % ID/g
Drug uptake (Spleen [20]): 2.22 % ID/g
Drug uptake (Spleen [21]): 1.17 % ID/g
Drug uptake (Lung [22]): 14.53 % ID/g
Drug uptake (Lung [23]): 3.99 % ID/g
Drug uptake (Lung [24]): 3.53 % ID/g
Drug uptake (Lung [25]): 1.95 % ID/g
Drug uptake (Kidney [26]): 19.67 % ID/g
Drug uptake (Kidney [27]): 8.76 % ID/g
Drug uptake (Kidney [28]): 6.68 % ID/g
Drug uptake (Kidney [29]): 3.96 % ID/g
Drug uptake (Stomach [30]): 2.06 %ID
Drug uptake (Stomach [31]): 3.28 %ID
Drug uptake (Stomach [32]): 5.39 %ID
Drug uptake (Stomach [33]): 8.62 %ID
Drug uptake (Intestine [34]): 3.43 % ID/g
Drug uptake (Intestine [35]): 18.62 % ID/g
Drug uptake (Intestine [36]): 22.5 % ID/g
Drug uptake (Intestine [37]): 16.93 % ID/g
Ratio (Brain [38]): 5.38
logD [39]: 4.02
SMILES: CN(C)c1ccc(-c2cnc3cc([125I])ccc3n2)cc1

Ki [1]: 2.6 nM
SMILES: CN(C)c1ccc(-c2cnc3cc(Br)ccc3n2)cc1

Ki [1]: 7.7 nM
SMILES: CNc1ccc(-c2cnc3cc(I)ccc3n2)cc1

Ki [1]: 3 nM
SMILES: CNc1ccc(-c2ccc3cc(OCCOCCOCCF)ccc3c2)cc1

Ki [1]: 4.1 nM
Activity [40]: Active
Activity (Mus musculus): Active
SMILES: CN(C)c1ccc(-c2cnc3cc(I)ccc3n2)cc1

Kd [41]: 0.43 nM
SMILES: CN(C)c1ccc(-c2cn3cc([123I])ccc3n2)cc1

Ki [1]: 1.6 nM
SMILES: CNc1ccc2cc(-c3ccc(OCCOCCOCCF)cc3)ccc2c1
